Compound activity (PubChem BioAssay)
Rows were chosen to be rich in hits. Some 1.5% of all compounds tested hit in one or more screens of this group.
TAG inh: reduces triacylglycerol accumulation in H9c2 cells. Nile Red lipid (TAG) fluorescence; cells loaded with 200 µM oleic acid. inhibition, % at 12.5 µM. 230,000 compounds, 0.66% hits. AID 651582;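 active = pattern-corrected inhibition of lipid staining of at least 50% with the nuclear-stain viability signal not falling by more than 50%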
STAT3 inh: inhibitors of IL-6 induced STAT3 signaling; U3A cells, IL-6 STAT3-luciferase reporter, luminescence; host cell line lacks STAT1; inhibition, % at 5.5 µM; 190,000 compounds, 0.89% hits;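 active = inhibition above the mean inhibition across all screened compounds plus 3 SD, cut at about 44% in these data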
STAT1 blocker: STAT1 signaling inhibition; NIH 3T3 STAT1-luciferase reporter, IFN-gamma, luminescence; 200,000 compounds, 0.35% hits; inhibition, % at 5.5 µM;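 active = inhibition above a set limit, the mean inhibition across all tested compounds plus 3 SD, cut at about 34% in these data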
PPC-1+TRAIL kill: PPC-1 cancer cell killing with TRAIL present; AID 1443; PPC-1 cells + TRAIL, ATPLite viability luminescence; cell killing (% activity), % at 4 µM or 5 µM; 220,000 compounds, 0.41% hits;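 active = cell killing above 50% in the first pass at 4 µM, then a duplicate retest at 5 µM averaging 50% or more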
Platelet DG rel: platelet dense granule release activity | human platelet-rich plasma, SFLLRN dense granule ATP release, luminescence | inhibition, %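 (compounds screened at 7.5 µM in platelet-rich plasma)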 | 300,000 compounds, 0.22% hits | AID 1663;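 active = mean replicate score, as percent of positive control, at or above 50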
Lipid droplet: modulators of hepatic lipid droplet formation; 240,000 compounds, 0.4% hits; inhibition, % at 6.5 µM; AML12 mouse hepatocytes, oleate lipid droplets, BODIPY imaging;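 active = lipid droplet intensity inhibited by at least 50%, with more than 500 cells counted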
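Material – AML12 mouse liver cells · Also added – oleate loading, 100 µM · Compound dosing – 6.5 µM single-point dosing · Times – overnight treatment with compound plus oleate · Measured by – fluorescence imaging, 20x objective, two fields per well · Read-out – percent inhibition of filter-corrected integrated lipid droplet intensity per well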
Numbers stand for hits.

How did CCOC(=O)c1sc(NC(=O)c2sccc2C)cc1C do in these assays?
TAG inh: 51; STAT3 inh: inactive; STAT1 blocker: inactive; PPC-1+TRAIL kill: inactive; Platelet DG rel: 62

What do the screens show for `O=C(CSc1nnc(-c2cccs2)o1)c1cccs1`?
STAT3 inh: inactive; STAT1 blocker: inactive; PPC-1+TRAIL kill: inactive; Platelet DG rel: inactive

What do the screens show for `CCN(CC)S(=O)(=O)c1ccc2c(c1)nc(CCC(=O)O)n2C`?
TAG inh: inactive; PPC-1+TRAIL kill: inactive; Platelet DG rel: 60; Lipid droplet: inactive

What do the screens show for `NC1=C(Cl)C(=O)c2ccccc2C1=O`?
TAG inh: 66

Results for COc1ccc(Nc2cc3n(c(=O)n2)CCc2cc(OC)c(OC)cc2-3)c(C)c1 ?
Platelet DG rel: 80; Lipid droplet: inactive

How did CCN1CCN(Cc2ccc(NC(=O)c3cc(NC(=O)c4ccno4)cc(OC)c3)cc2C(F)(F)F)CC1 do in these assays?
TAG inh: inactive; PPC-1+TRAIL kill: inactive; Platelet DG rel: inactive; Lipid droplet: inactive

Results for O=[N+]([O-])c1c(Nc2ccccn2)cc(Cl)c2nonc12 ?
TAG inh: inactive; PPC-1+TRAIL kill: inactive; Platelet DG rel: 59; Lipid droplet: inactive

What do the screens show for `Cc1nnsc1C(=O)N/N=C/c1ccc2ccccc2c1O`?
TAG inh: inactive; STAT3 inh: inactive; STAT1 blocker: inactive; PPC-1+TRAIL kill: 59.7; Platelet DG rel: inactive; Lipid droplet: inactive

How did CCc1cccc2c1Sc1ccccc1CC2N1CCNCC1 (stereo unspecified) do in these assays?
TAG inh: 67; Platelet DG rel: inactive

What do the screens show for `COc1ccccc1-n1cnc2cc(NCc3cccs3)ccc21`?
TAG inh: 58; STAT3 inh: inactive; STAT1 blocker: inactive; PPC-1+TRAIL kill: inactive; Platelet DG rel: inactive; Lipid droplet: inactive

Results for COc1ccc(/C=N/Nc2snc(SC)c2C#N)cc1OC ?
TAG inh: inactive; STAT3 inh: inactive; STAT1 blocker: inactive; PPC-1+TRAIL kill: inactive; Platelet DG rel: 51.9

How did O=C1C(=O)N(CNc2ccccn2)c2ccccc21 do in these assays?
TAG inh: 59; STAT3 inh: inactive; STAT1 blocker: inactive; PPC-1+TRAIL kill: inactive; Platelet DG rel: inactive

Results for O=c1[nH]c2ccc(Cl)cc2c(O)c1-c1ccccc1 ?
TAG inh: inactive; STAT3 inh: 83; STAT1 blocker: 45; PPC-1+TRAIL kill: inactive; Platelet DG rel: inactive

Results for CCOC(=O)C1CCN(C(=O)CCc2c(C)nc3cc(-c4ccccc4)nn3c2C)CC1 ?
TAG inh: inactive; STAT3 inh: inactive; STAT1 blocker: inactive; PPC-1+TRAIL kill: inactive; Platelet DG rel: inactive

What do the screens show for `CC(=O)NC(c1cccc(F)c1)c1nc(-c2cnc3ccccc3c2)cs1` (stereo unspecified)?
TAG inh: inactive

What do the screens show for `CCOC(=O)[C@H]1[C@H]2COc3ccc(Br)cc3[C@H]2N2C(=O)CN(Cc3ccc(C)cc3)C(=O)[C@@]12C`?
TAG inh: inactive

What do the screens show for `O=C(/C=C/c1ccc(O)c(O)c1)c1ccccc1O`?
TAG inh: inactive; PPC-1+TRAIL kill: inactive; Platelet DG rel: 70; Lipid droplet: inactive

What do the screens show for `C/C(=C\CNc1ncnc2nc[nH]c12)CO`?
Platelet DG rel: inactive

Results for CC1C(=O)N(Cc2cn(CCC3OCCO3)nn2)CCS(=O)(=O)N1Cc1ccc(-c2ccc(Cl)c(Cl)c2)cc1 (stereo unspecified) ?
TAG inh: inactive

What do the screens show for `CC1(C)Nc2ccccc2C(=O)N1c1ccc(Br)cc1`?
TAG inh: inactive; Platelet DG rel: inactive

What do the screens show for `Cc1nn(-c2ccccc2)c(N2CCCC2)c1/C=N/Nc1ccc(S(=O)(=O)Nc2ccccc2)cc1[N+](=O)[O-]`?
STAT3 inh: inactive; STAT1 blocker: inactive; PPC-1+TRAIL kill: inactive; Platelet DG rel: inactive; Lipid droplet: 82

What do the screens show for `CC(=O)c1sc(NC(=O)C2(F)C(F)(F)C(F)(F)C(F)(F)C(F)(F)C2(F)F)nc1C`?
STAT3 inh: 58; STAT1 blocker: 37; PPC-1+TRAIL kill: inactive; Platelet DG rel: inactive

How did CCCCCCCC[n+]1cccc2c3ccccc3ccc21 do in these assays?
TAG inh: inactive; STAT3 inh: 87; STAT1 blocker: 38; PPC-1+TRAIL kill: inactive; Platelet DG rel: inactive; Lipid droplet: inactive

What do the screens show for `CC(=O)Nc1ccc(C(=O)Nc2ccc3c(c2)OCCO3)cc1`?
Platelet DG rel: inactive

What do the screens show for `CCC1NC(=O)c2cccnc2-n2c1nc1ccc(F)cc1c2=O` (stereo unspecified)?
TAG inh: inactive

What do the screens show for `Cc1ccc(NC(=O)Cn2nc(C)c3ccccc3c2=O)cc1F`?
TAG inh: inactive; STAT3 inh: inactive; STAT1 blocker: inactive; PPC-1+TRAIL kill: inactive; Platelet DG rel: inactive

Results for CCOc1ccc(C(=O)Nc2cccc(C(=O)O)c2C)cc1Cl ?
STAT3 inh: 75; STAT1 blocker: 51; PPC-1+TRAIL kill: inactive; Platelet DG rel: inactive; Lipid droplet: inactive

What do the screens show for `CC(=O)c1c(C)[nH]c(C(=O)N2CCc3ccccc32)c1C`?
TAG inh: inactive; STAT3 inh: inactive; STAT1 blocker: inactive; PPC-1+TRAIL kill: inactive; Platelet DG rel: inactive; Lipid droplet: inactive

What do the screens show for `CC(=O)c1cccc(N/C=C\C(=O)c2ccc(C)cc2)c1`?
TAG inh: inactive; STAT3 inh: inactive; STAT1 blocker: inactive; PPC-1+TRAIL kill: 62; Platelet DG rel: inactive; Lipid droplet: inactive

What do the screens show for `COc1ccc([C@H]2C[C@H](O)[C@@H](n3cc(COC(=O)c4ccccc4)nn3)CN2C(=O)C2CCCCC2)cc1`?
TAG inh: inactive

Results for Nc1ccc(-c2nc3ccccc3s2)cn1 ?
Platelet DG rel: inactive; Lipid droplet: inactive

How did C[C@H]1CN([C@@H](C)CO)C(=O)c2cccc(NC(=O)Nc3ccc(C(F)(F)F)cc3)c2O[C@@H]1CN(C)S(=O)(=O)c1ccccc1 do in these assays?
TAG inh: inactive

Results for O=C(Nc1ccc2c(c1)OCCO2)c1cc2sccc2n1Cc1ccc(F)cc1 ?
TAG inh: inactive; STAT3 inh: inactive; STAT1 blocker: inactive; PPC-1+TRAIL kill: inactive; Platelet DG rel: inactive

Results for Cc1c(C#N)c(NC(=O)CCl)n(Cc2ccccc2)c1C ?
TAG inh: inactive; STAT3 inh: inactive; STAT1 blocker: inactive; PPC-1+TRAIL kill: inactive; Platelet DG rel: inactive; Lipid droplet: inactive

How did O=C(C[C@H]1C[C@H](C(=O)N2CCOCC2)[C@@]2(CCC3CCCC3)c3[nH]c4ccc(Cl)cc4c3CCN2C1=O)NCCN1CCOCC1 do in these assays?
TAG inh: inactive

Results for CCOc1ccc(NC(=O)c2ccc(NC(=O)c3ccc(NC(N)=O)cc3)cc2)cc1 ?
TAG inh: inactive
